From ChEMBL document CHEMBL2016516, “Design, synthesis and biological evaluation of novel chalcone derivatives as antitubulin agents” (Bioorg Med Chem, 2012)
Values after ≈ are worked out from the molar mass of the structure shown.

Key:
[1] = Inhibition of bovine tubulin polymerization after 20 mins by spectrophotometry; design: species or system Bos taurus
Summary of the method: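 Tubulin was purified from bovine brain. Varying compound concentrations were preincubated with 10 µM tubulin in glutamate buffer at 30 °C, then cooled to 0 °C. GTP was added and the mixtures were moved to 0 °C cuvettes. They were then warmed to 30 °C in a recording spectrophotometer, with assembly followed turbidimetrically.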

A549 = test: Antiproliferative activity against human A549 cells after 48 hrs by MTT assay; format: functional, cell-based; conditions: A549, 48 h
Summary of the method: (§1)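 Cells grown to log phase in RPMI 1640 with 10% FBS, diluted to 2 × 10⁴ cells/mL and seeded, then incubated 24 h at 37 °C, 5% CO₂ before treatment. Samples at pre-set concentrations were added in six wells, with colchicine and CA-4 as references. After 48 h, MTT in PBS was added for 4 h, followed by extraction solution (10% SDS).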

MCF7 [2] = test: Antiproliferative activity against human MCF7 cells after 48 hrs by MTT assay; format: functional, cell-based; conditions: MCF7, 48 h; summary of the method: as §1
MCF7 [3] = test: Cell cycle arrest in human MCF7 cells assessed as accumulation in S phase at 5 ug/ml after 24 hrs by flow cytometry (reference value: 8.06%); format: functional
MCF7 [4] = test: Cell cycle arrest in human MCF7 cells assessed as accumulation in G2/M phase at 5 ug/ml after 24 hrs by flow cytometry (reference value: 12.99%); format: functional
MCF7 [5] = test: Cell cycle arrest in human MCF7 cells assessed as accumulation in G0/G1 phase at 5 ug/ml after 24 hrs by flow cytometry (reference value: 47.79%); format: functional

Row | Compound | IC50 [1] [µg/mL] | IC50 (A549) [µg/mL] | IC50 (MCF7 [2]) [µg/mL] | Activity (MCF7 [3]) [%] | Activity (MCF7 [4]) [%] | Activity (MCF7 [5]) [%]
1 | O=C(/C=C/c1cc(Cl)ccc1Oc1c([N+](=O)[O-])cc(C(F)(F)F)cc1[N+](=O)[O-])c1ccc(F)cc1 | 11.66 (≈ 22.8 µM) | 23.8 (≈ 46.6 µM) | 5.17 (≈ 10.1 µM) | – | – | –
2 | Cc1ccc(C(=O)/C=C/c2cc(Cl)cc(Cl)c2Oc2c([N+](=O)[O-])cc(C(F)(F)F)cc2[N+](=O)[O-])cc1 | 4.87 (≈ 9 µM) | 10 (≈ 18.6 µM) | 0.7 (≈ 1.29 µM) | – | – | –
3 | COc1ccc(/C=C\c2cc(OC)c(OC)c(OC)c2)cc1O [COMBRETASTATIN A4] | 0.81 (≈ 2.56 µM) | 0.53 (≈ 1.68 µM) | 0.43 (≈ 1.36 µM) | – | – | –
4 | Cc1ccc(C(=O)/C=C/c2cc(Br)cc(Br)c2Oc2c([N+](=O)[O-])cc(C(F)(F)F)cc2[N+](=O)[O-])cc1 | 5.68 (≈ 9.01 µM) | 10.1 (≈ 16.1 µM) | 1.44 (≈ 2.29 µM) | – | – | –
5 | O=C(/C=C/c1cc(Br)cc(Br)c1Oc1c([N+](=O)[O-])cc(C(F)(F)F)cc1[N+](=O)[O-])c1ccc(Cl)cc1 | 12.6 (≈ 19.4 µM) | 19.4 (≈ 29.9 µM) | 6.76 (≈ 10.4 µM) | – | – | –
6 | Cc1ccc(C(=O)/C=C/c2cc(Cl)ccc2Oc2c([N+](=O)[O-])cc(C(F)(F)F)cc2[N+](=O)[O-])cc1 | 1.42 (≈ 2.8 µM) | 0.95 (≈ 1.87 µM) | 0.03 (≈ 0.0592 µM) | 1.55 | 67.93 | 2.36
7 | O=C(/C=C/c1cc(Br)ccc1Oc1c([N+](=O)[O-])cc(C(F)(F)F)cc1[N+](=O)[O-])c1ccc(Br)cc1 | 6.25 (≈ 10.1 µM) | 13.7 (≈ 22.3 µM) | 2.17 (≈ 3.52 µM) | – | – | –
8 | O=C(/C=C/c1cc(Cl)ccc1Oc1c([N+](=O)[O-])cc(C(F)(F)F)cc1[N+](=O)[O-])c1ccc(Cl)cc1 | 4.68 (≈ 8.88 µM) | 11.7 (≈ 22.2 µM) | 3.21 (≈ 6.09 µM) | – | – | –
9 | O=C(/C=C/c1cc(Br)cc(Br)c1Oc1c([N+](=O)[O-])cc(C(F)(F)F)cc1[N+](=O)[O-])c1ccc(F)cc1 | 15.31 (≈ 24.1 µM) | 120 (≈ 190 µM) | 8.06 (≈ 12.7 µM) | – | – | –
10 | COc1cc2c(c(OC)c1OC)-c1ccc(OC)c(=O)cc1[C@@H](NC(C)=O)CC2 [COLCHICINE] | 1.7 (≈ 4.26 µM) | 0.74 (≈ 1.85 µM) | 0.51 (≈ 1.28 µM) | 1.34 | 78.1 | 1.96

Continued, in another order:

Row | IC50 [1] [µg/mL] | IC50 (A549) [µg/mL] | IC50 (MCF7 [2]) [µg/mL] | Compound | Activity (MCF7 [3]) [%] | Activity (MCF7 [4]) [%] | Activity (MCF7 [5]) [%]
11 | 6.41 (≈ 11.6 µM) | 6.85 (≈ 12.4 µM) | 0.55 (≈ 0.998 µM) | Cc1ccc(C(=O)/C=C/c2cc(Br)ccc2Oc2c([N+](=O)[O-])cc(C(F)(F)F)cc2[N+](=O)[O-])cc1 | – | – | –
12 | 6.02 (≈ 9.32 µM) | 13.2 (≈ 20.4 µM) | 3.53 (≈ 5.46 µM) | COc1ccc(C(=O)/C=C/c2cc(Br)cc(Br)c2Oc2c([N+](=O)[O-])cc(C(F)(F)F)cc2[N+](=O)[O-])cc1 | – | – | –
13 | 4.62 (≈ 8.08 µM) | 10.9 (≈ 19 µM) | 1.41 (≈ 2.47 µM) | O=C(/C=C/c1cc(Cl)ccc1Oc1c([N+](=O)[O-])cc(C(F)(F)F)cc1[N+](=O)[O-])c1ccc(Br)cc1 | – | – | –
14 | 6.34 (≈ 11.3 µM) | 17.2 (≈ 30.7 µM) | 4.54 (≈ 8.08 µM) | O=C(/C=C/c1cc(Cl)cc(Cl)c1Oc1c([N+](=O)[O-])cc(C(F)(F)F)cc1[N+](=O)[O-])c1ccc(Cl)cc1 | – | – | –
15 | 12.31 (≈ 22.2 µM) | 26.3 (≈ 47.4 µM) | 6.01 (≈ 10.8 µM) | O=C(/C=C/c1cc(Br)ccc1Oc1c([N+](=O)[O-])cc(C(F)(F)F)cc1[N+](=O)[O-])c1ccc(F)cc1 | – | – | –
16 | 4.83 (≈ 9.24 µM) | 11.5 (≈ 22 µM) | 1.83 (≈ 3.5 µM) | COc1ccc(C(=O)/C=C/c2cc(Cl)ccc2Oc2c([N+](=O)[O-])cc(C(F)(F)F)cc2[N+](=O)[O-])cc1 | – | – | –
17 | 6.56 (≈ 11.8 µM) | 12.5 (≈ 22.5 µM) | 2.69 (≈ 4.83 µM) | COc1ccc(C(=O)/C=C/c2cc(Cl)cc(Cl)c2Oc2c([N+](=O)[O-])cc(C(F)(F)F)cc2[N+](=O)[O-])cc1 | – | – | –
18 | 7.14 (≈ 12.5 µM) | 16.5 (≈ 28.9 µM) | 4.74 (≈ 8.29 µM) | O=C(/C=C/c1cc(Br)ccc1Oc1c([N+](=O)[O-])cc(C(F)(F)F)cc1[N+](=O)[O-])c1ccc(Cl)cc1 | – | – | –
19 | 4.08 (≈ 7.19 µM) | 12.6 (≈ 22.3 µM) | 2.32 (≈ 4.09 µM) | COc1ccc(C(=O)/C=C/c2cc(Br)ccc2Oc2c([N+](=O)[O-])cc(C(F)(F)F)cc2[N+](=O)[O-])cc1 | – | – | –
20 | 9.46 (≈ 15.6 µM) | 14.5 (≈ 23.9 µM) | 2.6 (≈ 4.29 µM) | O=C(/C=C/c1cc(Cl)cc(Cl)c1Oc1c([N+](=O)[O-])cc(C(F)(F)F)cc1[N+](=O)[O-])c1ccc(Br)cc1 | – | – | –
21 | 10.01 (≈ 14.4 µM) | 16.8 (≈ 24.2 µM) | 2.87 (≈ 4.13 µM) | O=C(/C=C/c1cc(Br)cc(Br)c1Oc1c([N+](=O)[O-])cc(C(F)(F)F)cc1[N+](=O)[O-])c1ccc(Br)cc1 | – | – | –
22 | 9.62 (≈ 17.6 µM) | 29.3 (≈ 53.8 µM) | 5.02 (≈ 9.21 µM) | O=C(/C=C/c1cc(Cl)cc(Cl)c1Oc1c([N+](=O)[O-])cc(C(F)(F)F)cc1[N+](=O)[O-])c1ccc(F)cc1 | – | – | –
